High-throughput results: PubChem, PCMD
Yeast tox = yeast growth toxicity, wild-type and mutant, primary screen, cytotoxicity control for eIF2B function restoration project, wild-type and eIF2Bepsilon R284H mutant, A595. AID 685, 2007. 30,000 tested, 0.3% active. growth inhibition, % at 25 µM (by protocol). S. cerevisiae wild-type growth, A595 turbidity, 16 h;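 active = mutant and wild-type yeast strains alike exhibit over 30% growth inhibition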;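 note: 0% = untreated cell controls and 100% = YPD media blanks without cells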
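Test system: Wild-type and eIF2Bepsilon-R284H mutant S. cerevisiae, screened separately | Dosing: Single 25 µM compound dose in 0.2% DMSO | Schedule: 16 h compound exposure during growth at 30 °C | Detection: A595 turbidity | Evaluation: Growth inhibition (%) versus cell controls and blanks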
eIF2B yeast act = GCN4-lacZ reporter reduction in eIF2B-epsilon mutant yeast, primary screen, S. cerevisiae, eIF2B-epsilon R284H, Beta-Glo luminescence; inhibition, % at 25 µM (by protocol); 27,000 tested, 0.91% active; AID 688, 2007;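 active = mutant luminescence inhibited past about 50% while wild type luminescence and mutant growth stay under set limits, limit read from the data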
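Material – yeast eIF2B-epsilon R284H mutant carrying GCN4–beta-galactosidase fusion · Medium – YPD yeast growth medium · Compound – one concentration, 25 µM, 0.25% DMSO · Times – 16 h at 30 °C exposure · Signal – Beta-Glo luminescence plus absorbance at 595 nm · Read-out – % inhibition of reporter signal and growth versus controls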
Active calls of the source: *; nt = no result given. Only some compounds are listed: those with a hit (about 1% of all), similar ones and a draw of the others.

SMILES	Yeast tox	eIF2B yeast act
Cc1nn(-c2ccccc2)c2sc(C(=O)OC3CCOC3=O)cc12 (centres undefined)	1.6	-9.3
COCC(=O)Nc1ccccc1NC(C)=O	3.6	24.3
Cc1nnc2sc(-c3ccncc3)nn12	4.7	64.0*
CCCCCOC(=O)c1ccc(NC(=O)c2ccco2)cc1	-2.9	22.1
O=C(CCN1CCN(C(=O)c2ccco2)CC1)Nc1ccc(F)cc1	-14.3	68.7*
CCOc1ccc(-n2nc(C(=O)N3CCN(CC)CC3)c3ccccc3c2=O)cc1	-21.4	-18.4
Oc1ccccc1-c1cc(-c2ccc3c(c2)OCCO3)n[nH]1	nt	51.0*
Cc1c(C(=O)N2CCCC2)sc(NC(=O)c2ccc(Cl)cc2)c1C#N	7.5	71.4*
COc1cc(OC)cc(C(=O)N2CCCc3ccccc32)c1	2.5	18.8
O=C(NC(Cc1ccccc1)C(=O)OCC(=O)N1CCc2ccccc21)c1ccco1 (centres undefined)	-18.7	52.3*
Cc1ccc(Cn2nc(C)c3cc(C(=O)OCC(N)=O)sc32)cc1	-27.5	nt
CN(C)CCN1C(=O)C(O)=C(C(=O)c2ccco2)C1c1ccccc1F (centres undefined)	-2.1	62.9*
COC(=O)C1=C(C(=O)OC)SC2(S1)C(C(=O)OC)=C(C(=O)OC)SC1=C2c2cc(C)ccc2NC1(C)C	11.4	nt
COc1ccc(CCNC(=O)c2c[nH]c3ccccc3c2=O)cc1OC	7.1	4.5
O=C(CNC(=O)c1cccs1)NCCN1CCN(c2ccccc2F)CC1	1.5	-14.5
Fc1cccc(-c2cc3nc(-c4ccccc4)cc(N4CCC5(CC4)OCCO5)n3n2)c1	nt	-2.0
COCCn1c(SCC(=O)NCc2ccco2)nnc1C(C)C	20.3	nt
COc1ccc(C2(O)CCN(Cc3nnnn3Cc3ccc(C)cc3)CC2)cc1	10.9	-5.9
Cc1nnc(NC2CCCCC2)[nH]c1=O	14.9	65.1*
COc1ccc2c(c1)CCc1c(C(=O)N3CC4(C)CC3CC(C)(C)C4)noc1-2 (centres undefined)	-2.8	70.7*
COC(=O)c1cc(O)c(OCc2ccccc2)c(O)c1	-11.4	69.6*
COc1ccc(OC)c(C(=O)CSc2nnc(Cc3cccs3)n2CCc2ccccc2)c1	9.3	-9.8
COc1ccc(NC(=O)CCNC(=O)Cn2cnc3ccccc3c2=O)c(OC)c1	-4.1	-11.2
CCn1cc(C(=O)Nc2nnc(C)s2)c(=O)c2cc(F)c(N3CCN(C(=O)c4ccco4)CC3)cc21	-37.6	-16.0
COc1ccc(-n2nnnc2SCC(=O)Nc2nc3c(s2)CCCC3)cc1	-12.5	8.0
SMILES	Yeast tox	eIF2B yeast act
COC(=O)c1ccc(OCC(=O)c2ccccc2)cc1	5.2	22.6
O=C(c1cccs1)N1CCC(c2ccccc2)C1 (centres undefined)	17.6	70.6*
COc1c2occc2c(OC)c2c(=O)cc(C(F)(F)C(F)(F)F)oc12	8.7	13.5
CN(C)CCC(=O)NCC1OCCc2ccccc21 (centres undefined)	10.7	nt
CCC(C)(C)c1ccc(OCCN2C(=O)NC(C)(C)C2=O)cc1	5.0	17.3
COc1ccc(OCc2nn3c(-c4ccccn4)nnc3s2)cc1	7.5	10.4
COc1ccc(S(=O)(=O)CCC(=O)N2CC(=O)N(CCc3ccccc3)C(=O)C2)cc1	4.2	25.1
O=C(c1ccc2c(c1)OCO2)N(c1ccc(F)cc1)C1C=CS(=O)(=O)C1 (centres undefined)	-3.6	56.5*
O=C(Nc1ccc(Cl)c(Cl)c1)C1CC(=O)N(c2ccc(Br)cc2)C1 (centres undefined)	79.2*	61.1
O=C(NC1CCCC1)C(c1ccccc1)N(Cc1ccco1)C(=O)Cc1cccs1 (centres undefined)	0.4	57.1*
O=C1CCCN1CN(C(=O)c1ccccc1)c1ccc(F)cc1	5.4	22.9
COc1ccc(S(=O)(=O)N2CCC(C(=O)N3CCCCCC3)CC2)cc1	8.1	22.1
COc1ccc(CNc2cc(C)nc3ncnn23)c(OC)c1	7.9	16.6
Cc1cc(-c2nc3ccccc3o2)c2ccccc2n1	-5.6	4.7
Cc1cccc(OCc2nnc(NC(=O)c3cccs3)s2)c1	5.5	-25.6
Cc1ccc(Cn2cnc3ccccc32)cc1	24.4	18.6
CC(=O)Nc1ccc(S(=O)(=O)NCc2csc(C)n2)cc1	-8.9	-7.0
O=c1/c(=C/c2ccc(O)cc2)sc2n1CCCN=2	16.4	78.8*
CCCOc1ccc(C(=O)N2CCCc3ccccc32)cc1	-14.4	73.3*
